A short description of experiment [1]: In vitro Natural Killer cell activity (Activation of murine splenocyte NK cells by its ability to lyze YAC-1 target cells in chromium release assay) relative to interleukin 2; Range 0-20%. Format: functional, Mus musculus. In outline:
(§1)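 Spleens from female C57BL/6 (H-2b) mice, 6–8 weeks old, homogenized in RPMI 1640 with 10% FCS and 2 mM L-glutamine. Mononuclear cells isolated on a Lympholyte M gradient (800g, 20 min), washed in PBS, viability checked by trypan blue. 5×10^5 splenocytes with compound incubated 4 h with 5×10^3 51Cr-labelled YAC-1 cells; % specific lysis from released chromium. Compounds tested at 10^-4–10^-12 M. Peak activity scored relative to IL 2 (100%) in 20% bands. Actives run 2–5 times, inactives once.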

The nature of experiment [2]: In vitro Natural Killer cell activity (Activation of murine splenocyte NK cells by its ability to lyze YAC-1 target cells in chromium release assay) relative to interleukin 2 at 10E-4 to 10E-12 M conc. Format: functional, Mus musculus. The essentials: as §1
The species named for experiment [3] is Mus musculus. The experiment can be described thus: Peak or the range of peak activity relative to positive IL 2 control; Range 10e-8-10e-4. It counts as functional. In outline:
as §1

Experiment [4] in a line: In vitro Natural Killer cell activity (Activation of murine splenocyte NK cells by its ability to lyze YAC-1 target cells in chromium release assay) relative to interleukin 2 at 10E-4 to 10E-12 M conc; Range 21-40%. Format: functional, Mus musculus. In outline:
as §1

Experiment [5] is described as follows: In vitro Natural Killer cell activity (Activation of murine splenocyte NK cells by its ability to lyze YAC-1 target cells in chromium release assay) relative to interleukin 2 at 10E-4 to 10E-12 M conc; Range 41-60%. Format: functional, Mus musculus. The essentials: as §1
Experiment [6] is described as follows: In vitro Natural Killer cell activity (Activation of murine splenocyte NK cells by its ability to lyze YAC-1 target cells in chromium release assay) relative to interleukin 2 at 10E-4 to 10E-12 M conc; Range 61-80%. Format: functional, Mus musculus. In outline:
as §1

The species entered for experiment [7] is Mus musculus. As to the kind of experiment: Peak or the range of peak activity relative to positive IL 2 control; Range 10e-12-10e-5. Format: functional. The essentials: as §1
The species entered for experiment [8] is Mus musculus. The experiment can be described thus: Peak or the range of peak activity relative to positive IL 2 control; Range 10e-12-10e-4. It counts as functional. The essentials:
as §1

Experiment [9] can be described thus: In vitro Natural Killer cell activity (Activation of murine splenocyte NK cells by its ability to lyze YAC-1 target cells in chromium release assay) relative to interleukin 2 at 10E-4 to 10E-10 M conc; Range 41-60%. It counts as functional, Mus musculus. In outline: as §1
Experiment [10] is described as follows: In vitro Natural Killer cell activity (Activation of murine splenocyte NK cells by its ability to lyze YAC-1 target cells in chromium release assay) relative to interleukin 2 at 10E-4 to 10E-12 M conc; Range 81-100%. Format: functional, Mus musculus. The essentials:
as §1

Compound `NC(=O)CC[C@H](N)C(=O)NCCCCCCO` came in with a Stimulation in experiment [1] of 0%. Compound `CC1OC(OCCCCCCNC(=O)CC[C@H](NC(=O)[C@H](CCC(N)=O)NC(=O)[C@@H](C)N)C(=O)NCCCCCCOC2OC(C)C(O)C(O)C2O)C(O)C(O)C1O` (stereo not given in full) had a Stimulation in experiment [1] of 0%.

In experiment [2], `CC1OC(OCCc2ccc(NC(=O)[C@H](CCC(N)=O)NC(=O)[C@@H](C)N)cc2)C(O)C(O)C1O` (stereo not given in full) returned a Stimulation of 0%. As to `CC1OC(OCCCCCCNC(=O)[C@@H](N)CCC(N)=O)C(O)C(O)C1O` (stereo not given in full), in [3], the Concentration came out at 100 nM. Also, the Stimulation in experiment [4] is on record as 21%. `CC1OC(OCCCCCCNC(=O)[C@H](CC(N)=O)NC(=O)[C@@H](C)N)C(O)C(O)C1O` (stereo not given in full) registered a Stimulation in experiment [2] of 0%. Regarding `CC(=O)N[C@@H](CCC(N)=O)C(=O)NCCCCCCOC1OC(C)C(O)C(O)C1O` (stereo not given in full), the Stimulation in experiment [2] turned out to be 0%.

Take `CC1OC(OCCCCCCNC(=O)[C@H](CCC(=O)O)NC(=O)[C@H](C)N)C(O)C(O)C1O` (stereo not given in full): the Stimulation in experiment [5] worked out at 41%.

In the case of `CC1OC(OCCCCCCNC(=O)[C@H](CCC(N)=O)NC(=O)CCN)C(O)C(O)C1O` (stereo not given in full), in experiment [1], the Stimulation was 0%. In turn, `C=CCn1c(=O)n([C@@H]2O[C@H](CO)[C@@H](O)[C@H]2O)c2nc(N)[nH]c(=O)c21` [LOXORIBINE] returned a Stimulation in experiment [2] of 0%.

In turn, `CC1OC(OCCCCCCNC(=O)[C@@H]2CCCN2C(=O)[C@H](C)N)C(O)C(O)C1O` (stereo not given in full) came in with a Stimulation in experiment [2] of 0%. In [6], `O=C1CC[C@@H](C(=O)NCCCCCCO)N1` came in with a Stimulation of 61%. Moreover, the Concentration in [7] was 10 pM. The compound `C[C@H](N)C(=O)N[C@@H](CCC(N)=O)C(=O)NCCCCCCO` displayed a Stimulation in experiment [5] of 41%. Compound `CC(=O)OCCCCCCNC(=O)[C@@H](CCC(N)=O)NC(=O)[C@H](C)N` had a Stimulation in [1] of 0%. Compound `C[C@@H](N)C(=O)N[C@H]1CCC(=O)NC1=O` gave a Stimulation in experiment [2] of 0%. As to `CC1OC(OCCCCCCNC(=O)[C@H](CCC(N)=O)NC(=O)[C@H](C)N)C(O)C(O)C1O` (stereo not given in full), the Concentration in [8] and in experiment [7] was 10 pM in each case. Besides, in [6], the Stimulation came out at 61%.

Turning to `C[C@@H](N)C(=O)N[C@@H](CCC(N)=O)C(=O)NCCCCCC(=O)O`, the Stimulation in experiment [2] was 0%.

`CC1OC(OCCCCCCNC(=O)[C@H](CCC(N)=O)NC(=O)[C@H](N)C(C)C)C(O)C(O)C1O` (stereo not given in full) had a Concentration in experiment [8] of 10 pM. The Stimulation in experiment [5] was 41%. `CC(C(=O)OCCCCCn1cnc2c(N(C)C)ncnc21)[C@H](C)CCCN=C(N)N` (stereo not given in full): in [2], the Stimulation is reported as 0%. `C[C@@H](N)C(=O)N[C@@H](CCC(N)=O)C(=O)NCCCCCCCCCCCCO` registered a Stimulation in experiment [9] of 41%. The compound `C[C@@H](N)C(=O)N[C@@H](CCC(N)=O)C(=O)NCCCCCCO` displayed a Stimulation in experiment [10] of 101%.
